From ChEMBL document CHEMBL4340510, “Design, synthesis, and biological evaluation of truncated deguelin derivatives as Hsp90 inhibitors” (Eur J Med Chem, 2019)
The source made the active and inactive calls. No cut-off for these calls is given here.

Legend:
[1] = system: NCI-H1299; test: Antiproliferative activity against human NCI-H1299 cells assessed as inhibition of cell growth at 0.1 uM after 72 hrs by MTT assay relative to control; assay type: functional; conditions: NCI-H1299, 72 h, read-out: GI
Outline: (§1)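 Cells in RPMI 1640 are seeded at 4,000 cells/well and held 24 h at 37 °C, 5% CO2. Medium is replaced with compound-containing medium (DMSO ≤0.25%) for 72 h at 37 °C. MTT read-out by absorbance at 570 nm. Quadruplicate wells, repeated three times; values are means of three independent experiments.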

[2] = system: NCI-H1299; test: Antiproliferative activity against human NCI-H1299 cells assessed as inhibition of cell growth at 1 uM after 72 hrs by MTT assay relative to control; assay type: functional; conditions: NCI-H1299, 72 h, read-out: GI; outline: as §1
[3] = molecular target: T1, Heat shock protein HSP90 (Homo sapiens) (UniProt P07900+P08238); test: Inhibition of HSP90 in human MCF7 cells assessed as reduction in AKT expression at 4 uM by coimmunoprecipitation-based Western blot assay; assay type: cell-based
Outline: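 Cells are treated with 4 μM. Anti-Hsp90 or anti-Akt antibodies are added to the supernatants, and immune complexes are pulled down with protein A agarose. Complexes are eluted by boiling in loading buffer and immunoblotted with anti-Hsp90 or anti-Akt antibodies.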

[4] = molecular target: T1, Heat shock protein HSP90 (Homo sapiens); test: Induction of HSP90-mediated AKT degradation in human MCF7 cells assessed as increase in ubiquitinated AKT expression at 4 uM by coimmunoprecipitation-based Western blot assay; assay type: cell-based
[5] = molecular target: T1, Heat shock protein HSP90 (Homo sapiens); test: Inhibition of HSP90 in human MCF7 cells assessed as decrease in phosphorylation of AKT after 48 hrs by Western blot analysis; assay type: cell-based
Outline: (§2)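 Cells are treated 48 h and washed twice in ice-cold PBS. They are lysed on ice for 20 min and spun at 13,000 g, 4 °C. 20 μg protein is run on 8-12% SDS-PAGE and transferred to PVDF. Membranes are probed overnight at 4 °C with primary antibodies (Bcl-xL, cleaved caspase-3, mTOR/p-mTOR, MAPK/p-MAPK, Akt/p-Akt, HIF-1α, survivin; β-actin/GAPDH loading). HRP secondary and chemiluminescence detection follow.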

[6] = molecular target: T1, Heat shock protein HSP90 (Homo sapiens); test: Inhibition of HSP90 in human MCF7 cells assessed as down regulation of HIF-1alpha expression after 48 hrs by Western blot analysis; assay type: cell-based; outline: as §2
[7] = molecular target: T1, Heat shock protein HSP90 (Homo sapiens); test: Inhibition of HSP90 in human MCF7 cells assessed as down regulation of survivin expression after 48 hrs by Western blot analysis; assay type: cell-based; outline: as §2
[8] = system: MCF7; test: Cell cycle arrest in human MCF7 cells assessed as accumulation at G2 phase at 0.5 uM after 48 hrs by propidium iodide staining-based flow cytometry (reference value: 22.74%); assay type: functional
Outline: (§3)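 5×10^4 cells are seeded, incubated overnight, then treated 48 h. Cells are washed in cold PBS and fixed in 70% ethanol at −20 °C for 12 h. They are then stained with 100 µg/mL RNase plus 50 µg/mL PI in PBS, 37 °C for 30 min. DNA content is measured by flow cytometry.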

[9] = system: MCF7; test: Cell cycle arrest in human MCF7 cells assessed as accumulation at S phase at 0.5 uM after 48 hrs by propidium iodide staining-based flow cytometry (reference value: 16.64%); assay type: functional; outline: as §3
[10] = system: MCF7; test: Cell cycle arrest in human MCF7 cells assessed as accumulation at G1 phase at 1 uM after 48 hrs by propidium iodide staining-based flow cytometry (reference value: 60.61%); assay type: functional; outline: as §3
[11] = system: MCF7; test: Cell cycle arrest in human MCF7 cells assessed as accumulation at G2 phase at 2 uM after 48 hrs by propidium iodide staining-based flow cytometry (reference value: 22.74%); assay type: functional; outline: as §3
[12] = system: MCF7; test: Cell cycle arrest in human MCF7 cells assessed as accumulation at G1 phase at 4 uM after 48 hrs by propidium iodide staining-based flow cytometry (reference value: 60.61%); assay type: functional; outline: as §3
[13] = system: MCF7; test: Cell cycle arrest in human MCF7 cells assessed as accumulation at G2 phase at 4 uM after 48 hrs by propidium iodide staining-based flow cytometry (reference value: 22.74%); assay type: functional; outline: as §3
[14] = system: MCF7; test: Antimigratory activity in human MCF7 cells at 250 to 1000 nM after 24 hrs by phase contrast inverted microscopy-based scratch wound healing assay; assay type: functional, cell-based
Outline: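 Cells are grown to confluence in DMEM with 10% FBS and scratched with a sterile 200 μL pipette tip. Wounds are imaged by phase contrast on an inverted microscope (10× objective) at 0, 24 and 48 h. Eight images per treatment are analysed by drawing lines at the wound edges of migrating cells.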

[15] = system: MCF7; test: Antiinvasive activity in human MCF7 cells assessed as number of invaded cells at 1 uM after 24 hrs by crystal violet dye-based transwell matrix penetration assay (reference value: 172.1 +/- 8.3); assay type: functional
[16] = system: MCF7; test: Potency index, ratio of deguelin IC50 to test compound IC50 for human MCF7 cells; assay type: functional
Outline: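 MTT assay on MCF-7 cells. Cells were seeded at 4,000/well and pre-incubated 24 h at 37 °C in humidified 5% CO2, then exposed to a range of compound concentrations for 72 h, with DMSO at no more than 0.25%. Absorbance was read at 570 nm, in quadruplicate, repeated three times. The IC50 for each test compound and for deguelin is the mean of three independent experiments, and the index is the deguelin IC50 divided by the compound IC50.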

COc1cc(OC)c(OC)cc1CC(=O)c1ccc2c(c1OC)C=CC(C)(C)O2
inhibition of growth at 0.1 µM [1]: 15.3% | inhibition of growth at 1 µM [2]: 40.3% | inhibition [3]: Active | Activity [4]: Active | inhibition [5]: Dose-dependent effect | inhibition [6]: Dose-dependent effect | inhibition [7]: Dose-dependent effect | Activity [8]: 19.51% | Activity [9]: 22.99% | Activity [10]: 55.26% | Activity [11]: 34.16% | Activity [12]: 40.72% | Activity [13]: 29.7% | Activity [14]: Active | Activity [15]: 63.2 | Ratio IC50 [16]: 3
